We go through 95 compounds from ChEMBL document CHEMBL4513216, “Probing the Open Global Health Chemical Diversity Library for Multistage-Active Starting Points for Next-Generation Antimalarials” (ACS Infect Dis, 2020).

This data set is described as follows: Toxicity liver stage against HepG2, at 10uM. Format: cell-based. Further details: test concentration 10 uM, cell line HepG2-A16-CD81EGFP. Conditions: human, HepG2-A16-CD81EGFP cells; read-out: INHIBITION
Summed up: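 Uninfected HepG2-A16-CD81EGFP cells, 3 × 10^3 per well, 1536-well, plated on prespotted compound at 10 μM final, parasite-free screening media added to match infected plates; puromycin 10 μM positive, DMSO 0.5% negative; run in parallel with 48 h PbLuc assay at 37 °C, 5% CO2; viability by CellTiter-Glo luminescence, normalized to controls.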
With `CCOC(=O)c1cnn(-c2cc(Oc3cccc(C)c3)ncn2)c1N`, the cytotoxicity at 10 µM was determined as 16.9%.

For `Cn1c(CN2CCOC[C@H]2c2nc(C(C)(C)C)co2)nc2ccccc21`, the cytotoxicity at 10 µM came out at 4.78%.

On to `CS(=O)(=O)NC[C@H]1Cn2c(-c3ccc(F)cc3)cnc2CO1`, for which the cytotoxicity at 10 µM was -7.47%.

In the case of `CCOc1ccc(C(=O)Nc2c(C)nc3ccc(Cl)cn3c2=O)cc1`, the cytotoxicity at 10 µM was -4.31%.

`CCN1C(=O)C(C#N)=C(C)/C(=C/C2=Cc3ccccc3OC2)C1=O`: the cytotoxicity at 10 µM is -40.9%.

On to `Cc1cnc2c(c1NCc1ccc(F)cc1)c(=O)n(C)c(=O)n2C`, for which the cytotoxicity at 10 µM is -7.36%.

`CNC(=O)C1CC2(CCN(C(=O)c3csnn3)CC2)c2ccccc21` (stereo not given): the cytotoxicity at 10 µM is -154%.

Regarding `COCCNC(=O)c1sccc1N(C)S(=O)(=O)c1ccc(Cl)cc1`, the cytotoxicity at 10 µM is 6.33%.

As for `Cc1ccccc1COCCOCn1c(C)cc(=O)[nH]c1=O`, the cytotoxicity at 10 µM came out at 2.56%.

Regarding `CCn1ncc(Cn2cc(Cl)c(N)n2)c1C`, the cytotoxicity at 10 µM was -8.55%.

Take `CC(C)c1cc(C(=O)NCCN2CCOCC2)nc(N2CCCC2)n1`: the cytotoxicity at 10 µM is 8.82%.

As for `c1ccc(N2CCN(Cc3cnc(C4CCCCO4)nc3)CC2)nc1` (stereo not given), the cytotoxicity at 10 µM is -3%.

For the compound `CCc1cc(C(F)(F)F)c2c(C3CCN(C(=O)COC)CC3)noc2n1`, the cytotoxicity at 10 µM was determined as 14%.

`O=C(Cc1ccccn1)N1CCc2c(O)nc(-c3cnccn3)nc2C1`: the cytotoxicity at 10 µM was -27%.

Regarding `Cc1cccc(CN2CCCC2c2cccc(CCC(=O)O)n2)c1` (stereo not given), the cytotoxicity at 10 µM is -12.6%.

As to `Cc1cncc(CN2C[C@@H](O)[C@H](Oc3ccccc3)C2)c1`, the cytotoxicity at 10 µM is 0.442%.

For `O=C(C1CCCC1)N1CCC(c2n[nH]c3nccnc23)CC1`, the cytotoxicity at 10 µM turned out to be 0.165%.

As to `CC(=O)N1CCCC1c1cc(N2CCN(CC(C)(C)C)CC2)cc(C)n1` (stereo not given), the cytotoxicity at 10 µM was -6.41%.

As for `Cc1ccc(-c2nc(CC(=O)N3CCCC(NC(=O)C(C)C)C3)cs2)o1` (stereo not given), the cytotoxicity at 10 µM is -50.5%.

`OCC(CO)Nc1nc(C(F)F)nc2ccccc12`: the cytotoxicity at 10 µM was 6.96%.

As to `Cc1noc(C2CCCN(C(=O)c3cc(Cl)c(Cl)n3C)C2)n1` (stereo not given), the cytotoxicity at 10 µM worked out at 13.6%.

Take `CCOc1nnc(CN2CCN(CCOC)C(C)C2)s1` (stereo not given): the cytotoxicity at 10 µM was -11.1%.

Regarding `O=C(c1cc(C2CC2)nc2onc(-c3ccccc3)c12)N1CCOCC1`, the cytotoxicity at 10 µM was -40.5%.

`COCCNc1ccccc1CNC(=O)NCc1cnc(C)s1`: the cytotoxicity at 10 µM turned out to be 10.6%.

Turning to `CCc1noc(CS(=O)(=O)C(C)c2nc(C3CC3)no2)n1` (stereo not given), the cytotoxicity at 10 µM is 11.3%.

On to `CN(C)c1cc(CNCc2cccc3c2OCCO3)ccn1`, for which the cytotoxicity at 10 µM was determined as 3.57%.

As for `CCC(C)NC(=O)c1nnn(-c2cccc3c2CCN(C)C3)c1C` (stereo not given), the cytotoxicity at 10 µM was -6.39%.

For the compound `CCOc1cc(C(=O)N(C)C)ccc1NC(=O)C(C)c1ccsc1` (stereo not given), the cytotoxicity at 10 µM was 5.61%.

For the compound `Cc1nc(SC2CCN(c3sccc3C#N)C2=O)oc1C` (stereo not given), the cytotoxicity at 10 µM was -4.92%.

Regarding `Cc1occc1C(=O)N(CCN(C)C)Cc1ccccn1`, the cytotoxicity at 10 µM stood at 7.65%.

As for `N#CC1(NC(=O)c2ccc(F)c(Br)c2)CCSC1` (stereo not given), the cytotoxicity at 10 µM was -7.08%.

As to `CCCNC(=O)C1CCN(CC(O)c2ccc(C(F)(F)F)cc2)CC1` (stereo not given), the cytotoxicity at 10 µM stood at 2.68%.

On to `CC(C)c1noc(CCC(=O)N2CCSCC2)n1`, for which the cytotoxicity at 10 µM is -2.99%.

For `O=C(CNc1cccc(S(=O)(=O)C(F)F)c1)NCc1ccco1`, the cytotoxicity at 10 µM was -40.5%.

As to `CCC(CC)c1nnc(NC(=O)N2CCCC(NC(C)=O)C2)s1` (stereo not given), the cytotoxicity at 10 µM turned out to be 5.9%.

`Cc1ccc2cc(C(=O)N3CCC(O)(C(F)(F)F)CC3)ccc2n1`: the cytotoxicity at 10 µM was -54.7%.

With `Cn1cc(C(=O)N2CCOc3ccccc32)ccc1=O`, the cytotoxicity at 10 µM is 13%.

Take `CCN(C(=O)COC)C(c1cccnc1)c1ccc2c(c1)CCO2` (stereo not given): the cytotoxicity at 10 µM is -12.4%.

For the compound `COCC1c2nnn(C)c2CCN1C(=O)CCc1cccc(OC)c1` (stereo not given), the cytotoxicity at 10 µM was -90.4%.

For `O=C(NC1CC1)c1cc2c(s1)CCN2C(=O)C1CC1`, the cytotoxicity at 10 µM came out at 6.17%.

In the case of `COc1cc(F)ccc1CC(=O)N1CC[C@H]2C(=O)NCCO[C@H]2C1`, the cytotoxicity at 10 µM is -108%.

Take `COCc1cnc2n1CCN(C(=O)c1oc3ccccc3c1C)C2C` (stereo not given): the cytotoxicity at 10 µM is -104%.

For `CCOCc1cnc2n1CCN(C(=O)c1cccc3c1OCCO3)C2C` (stereo not given), the cytotoxicity at 10 µM was -98.2%.

With `Cc1cnc(C(=O)N2CCN3C[C@H](OCc4cccnc4)C[C@H]3C2)cn1`, the cytotoxicity at 10 µM was -59.7%.

On to `O=C(C1CCOC1)N1CCC2(CCN(Cc3nccs3)CC2)CC1` (stereo not given), for which the cytotoxicity at 10 µM is -73.3%.

For the compound `O=C(c1ccoc1)N1CC[C@@H]2O[C@@H](COCc3ccncc3)CC[C@@H]21`, the cytotoxicity at 10 µM is -80.4%.

As for `c1cncc(-c2nc(C3CC3)ncc2-c2ccnc(N3CCCC3)n2)c1`, the cytotoxicity at 10 µM was -2.5%.

On to `CC(C)CC(=O)N1CC(=O)c2sc(Nc3ccc(F)cc3)nc2C1`, for which the cytotoxicity at 10 µM was -2.28%.

Take `Cc1nc2sccn2c1C(=O)N1CCc2c(nc(N(C)C)[nH]c2=O)C1`: the cytotoxicity at 10 µM worked out at 5.06%.

Regarding `CSc1nnc(CC2CCN(C(=O)CCc3cccnc3)CC2)n1C`, the cytotoxicity at 10 µM is -43.5%.

For `CCc1nc2c(c(N3CCOCC3)n1)CCN(C(=O)c1ccon1)CC2`, the cytotoxicity at 10 µM amounted to 10.6%.

For `CC(C)N(C(=O)N1CCn2cncc2C1)C(C)C`, the cytotoxicity at 10 µM was -12.3%.

Take `O=C(O)CCc1cc2n(n1)CCCN(C(=O)c1ccc(Cl)s1)C2`: the cytotoxicity at 10 µM is -6.06%.

In the case of `CS(=O)(=O)N1CC[C@]2(O)CCN(c3cc(C#N)ccn3)C[C@@H]2C1`, the cytotoxicity at 10 µM turned out to be 6.36%.

`CCCC(C)NC1CCN(c2ccc(-n3ccnc3C)cc2)CC1` (stereo not given): the cytotoxicity at 10 µM was -3.67%.

Consider `Cc1nccn1CCC1CCCCN1Cc1ccc2c(c1)OCCO2` (stereo not given), for which the cytotoxicity at 10 µM was -7.63%.

As to `C=C(C)COc1cccc(C(=O)NC(C)c2nnn[nH]2)c1` (stereo not given), the cytotoxicity at 10 µM was -8.32%.

`COc1ccc(Cc2noc(-c3ccc(NC(C)CO)nc3)n2)cc1` (stereo not given): the cytotoxicity at 10 µM is -3.06%.

On to `CCc1cc(-c2ccnc3c2ccn3C)nc(N2CCOCC2)n1`, for which the cytotoxicity at 10 µM was -7.09%.

For `COCC(=O)N(Cc1cccc(C)c1)Cc1ccccc1OC`, the cytotoxicity at 10 µM is -51.4%.

For the compound `O=C(CCN1CCCC1)N1CC[C@@H](c2ccc3ccccc3c2)[C@H](O)C1`, the cytotoxicity at 10 µM was determined as 2.97%.

With `O=C(O)C1(Cc2ccc(Cl)cc2)CCN(c2ncccc2F)CC1`, the cytotoxicity at 10 µM was -1.29%.

On to `CN(C)[C@H]1CCCCN(C(=O)COCc2nc3cc(F)ccc3[nH]2)C1`, for which the cytotoxicity at 10 µM was found to be 0.185%.

Take `COCC1(CNC(=O)Nc2cc(F)ccc2OC)CCCC1`: the cytotoxicity at 10 µM stood at 5.17%.

As to `CNC(=O)[C@@H]1C[C@@H](NC(=O)Cc2nonc2C)CN1Cc1sccc1C`, the cytotoxicity at 10 µM was -4.42%.

As to `CCc1cc(NC2CCN(CC(N)=O)CC2)nc(N2CCCCC2)n1`, the cytotoxicity at 10 µM was -4.75%.

For the compound `Cc1nn(C)cc1-c1ccnc(N(C)Cc2ccoc2)n1`, the cytotoxicity at 10 µM came to 23.8%.

With `CN1CCN(c2cnn(Cc3ccc(S(C)(=O)=O)cc3)c(=O)c2)CC1`, the cytotoxicity at 10 µM is -10.4%.

Turning to `COc1ccc(-c2n[nH]cc2CN(C)Cc2nccn2C)c(F)c1`, the cytotoxicity at 10 µM was -2.77%.

Consider `O=C(O)C(c1ccc(Cl)c(F)c1)N1CCN(Cc2ccccn2)CC1` (stereo not given), for which the cytotoxicity at 10 µM amounted to 8.09%.

For the compound `COc1ccc(C(C)C)cc1C1CC(=O)NCc2nc(N(C)C)sc21` (stereo not given), the cytotoxicity at 10 µM is -1.22%.

Regarding `O=C(Nc1ccccc1Cl)N1CCN(CC2CC2)[C@@H]2CS(=O)(=O)C[C@@H]21`, the cytotoxicity at 10 µM came out at 2.72%.

In the case of `CN(C)CC1(O)CCCN(C(=O)Cc2ccc(Cl)c(Cl)c2)C1` (stereo not given), the cytotoxicity at 10 µM was 0.355%.

Regarding `Cn1ncc(NC(=O)Cn2ccc(-c3ccc(F)cc3)n2)n1`, the cytotoxicity at 10 µM worked out at 1.05%.

As to `COCC1(C(=O)N[C@H]2CN(c3ccnc(C)c3)C[C@@H]2C2CC2)CCC1`, the cytotoxicity at 10 µM was -160%.

Consider `CC(C)[C@H]1COC(=O)N1CC(=O)N1CCCN(C(=O)c2ccoc2)CC1`, for which the cytotoxicity at 10 µM was 3.38%.

With `O=c1[nH]c(NC2CCCC2)nc2nccc(-c3cccs3)c12`, the cytotoxicity at 10 µM is -18.1%.

Regarding `CCn1cncc1CNc1ccc(-c2nc(CC(C)C)no2)cn1`, the cytotoxicity at 10 µM was -9.07%.

Take `CN1CCCC(c2cccc(Cc3ccccc3Cl)n2)C1` (stereo not given): the cytotoxicity at 10 µM was determined as 1.03%.

On to `COc1cccc(COCC(O)CN2CC(n3cccn3)C2)c1` (stereo not given), for which the cytotoxicity at 10 µM is -8.52%.

Regarding `CS(=O)(=O)NCCCN1CCCCC1c1cc2ccccc2[nH]1` (stereo not given), the cytotoxicity at 10 µM is -10.6%.

With `Cc1ccc(-c2nc(CN3CCCC3Cn3cc(C)cn3)no2)cc1` (stereo not given), the cytotoxicity at 10 µM was determined as 4.07%.

On to `Cc1ccoc1C(=O)NC1CCN(Cc2cccc3c2OCCO3)CC1`, for which the cytotoxicity at 10 µM came to 1.18%.

As for `CC(C)Oc1ccccc1CNC(=O)N1CCC(n2cncn2)CC1`, the cytotoxicity at 10 µM was determined as 2.38%.

Turning to `CCOC(=O)N1CCN(c2nc(NCCCO)c3ccccc3n2)CC1`, the cytotoxicity at 10 µM was -9.21%.

As for `CCCc1nnsc1C(=O)N1CCN(CC(C)O)CC1` (stereo not given), the cytotoxicity at 10 µM is -5.3%.

Regarding `COCC(=O)N(C)Cc1nc(N2CCCC2)ncc1-c1ccncc1`, the cytotoxicity at 10 µM was found to be 12.3%.

On to `CC1CCN(CCCNS(=O)(=O)c2cc(F)cc(F)c2)CC1`, for which the cytotoxicity at 10 µM was 11.3%.

On to `Fc1cccc(-c2nnn3c2COC(CNCc2ccsc2)C3)c1` (stereo not given), for which the cytotoxicity at 10 µM is -1.52%.

Regarding `CCn1cc2c(n1)CN(Cc1sccc1C)CC2COCC1CC1` (stereo not given), the cytotoxicity at 10 µM is -57.3%.

Take `COCCN1CCC(c2nc3ccc(N4CCCC4)cn3n2)CC1`: the cytotoxicity at 10 µM is 11.8%.

In the case of `Cn1cc(N2C(=O)CC[C@@H]3[C@H]2CCN3C(=O)c2cscn2)cn1`, the cytotoxicity at 10 µM was -81.5%.

For `COCCN1CCc2cc(C(=O)NCC3CC3)c(NC(C)C)nc2CC1`, the cytotoxicity at 10 µM was found to be 73.6%.

With `Cc1cccc(CNC2CC3(CCN(CCO)CC3)c3ccccc32)n1` (stereo not given), the cytotoxicity at 10 µM is -110%.

Consider `Cc1cccc(CN2CC[C@H]3[C@H]2CCN3Cc2cnn(C)c2)n1`, for which the cytotoxicity at 10 µM stood at 8.67%.
